Data reported in publication PMC4469273 (Current pharmaceutical biotechnology, 2014).

Tests used:
S. aureus pneumonia = conditions: cited from earlier work
[1] = system: endothelial cell invasion by S. aureus; conditions: cited from earlier work
MSSA (ATCC 29213) = test: Bactericidal activity assay, MSSA; assay type: cell-based, Staphylococcus aureus; conditions: 10 μmol/L; for CFU/ml (×10^10± SEM), Compound: 1 h, 1.2 × 10^8 CFU/ml incubated, N = 3
How it was run: (§1)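 Washed S. aureus (overnight TSB at 225 rpm, 37°C; subcultured; saline-washed), 1.2 × 10^8 CFU/ml, incubated with test compound or vehicle control in EndoGRO-LS medium (1 h, 5% CO2, 37°C). Serial dilutions plated on tryptic soy agar (18-20 h, 37°C); colonies counted and CFU/ml calculated.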

[2] = system: HUVEC invasion by S. aureus ATCC 29213 (MSSA); test: Invasion assay: HUVEC infected with Alexa Fluor 488-labeled MSSA, flow cytometry; assay type: cell-based, human; conditions: for Internalized bacteria (% vehicle control ± SEM), RSM structural analog: N = 5
HUVEC = test: Cytotoxicity assay; assay type: cell-based, human; conditions: 10 μmol/L; for Mean fluorescence intensity (×10^4± SEM), Compound: PI fluorescence, N = 3
How it was run: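 HUVEC plated and compound-treated as for invasion: 1×10^5 cells/ml in 35 mm dishes or 1×10^4 cells/ml in 96-well plates, Attachment Factor-coated. Cells scraped and washed in FACS buffer (2% BSA/0.1% sodium azide/PBS). Brief incubation with propidium iodide at 0.5 mg/ml, then fluorescence read at once on Accuri C6 flow cytometer; MFI reported.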

[3] = system: vinculin-containing adhesion complexes in HUVEC; test: Vinculin-containing adhesion complexes, immunofluorescence; assay type: cell-based, human; conditions: 10 μmol/L, 18-20 h; vehicle control 64%
How it was run: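 HUVEC at 3 × 10^4 on Attachment Factor-coated glass-bottom dishes, treated 18-20 h with DMSO vehicle or test compound. Fixed, then permeabilized/blocked (0.1% Triton/1% BSA). Stained with anti-vinculin (1:25), then rabbit anti-mouse Alexa Fluor 488 (1:250). Confocal imaging at 63X water immersion; Z-stack maximum projections. Percentage of cells with adhesion complexes from 100-200 cells/treatment in random fields; χ2 test.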

[4] = system: HUVEC adhesion to human fibronectin; test: Fibronectin adhesion assay; assay type: cell-based; conditions: 10 μmol/L, 18-20 h; vehicle control 24±4%
How it was run: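 Compound or DMSO vehicle applied to HUVEC for 18-20 h (invasion-assay plating). Wells coated with human fibronectin (20 μg/ml, 2 h, 37°C) and blocked with 2% BSA (30 min, RT). Scraped cells counted by flow cytometry for input, re-plated 2 h at 37°C/5% CO2. After PBS washes, adherent cells trypsinized, fixed, counted; normalized to input. Two pooled experiments, n=8/treatment.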

NRS123 = test: Bactericidal activity assay, NRS123; assay type: cell-based, Staphylococcus aureus
How it was run: as §1

β1 integrin subunit = test: β1 integrin surface expression, flow cytometry; assay type: cell-based, human; conditions: 10 μmol/L, 18-20 h, vs vehicle control
How it was run: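 Following 18-20 h pretreatment (DMSO vehicle or test compound), integrin recycling stopped at 4°C for 15 min. Cells scraped and washed in FACS buffer, stained with PE-conjugated anti-β1 (30 min, on ice), then fixed in FACS buffer with 4% paraformaldehyde. PE MFI measured on 600 FSC-A/SSC-A-gated cells; expressed as percent control; Mann-Whitney Rank Sum test.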

[5] = system: HUVEC infected with Staphylococcus aureus; test: Transmission electron microscopy of infected HUVEC; assay type: cell-based, human; conditions: 10 μmol/L, 18-20 h pretreatment, infected 2 h
How it was run: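 Coverslip HUVEC (3 × 10^5/ml) pretreated 18-20 h with PEG vehicle or test compound, infected with S. aureus (MOI 30, 2 h, 37°C). Lysostaphin/gentamicin removal (45 min), then 24 h in antibiotic medium. Fixed in 2.5% glutaraldehyde/2.0% paraformaldehyde/2 mmol/L Ca/1 mmol/L Mg; post-fixed in 1% OsO4/1.5% ferrocyanide in 0.1 mol/L cacodylate. Ethanol/propylene oxide dehydration, resin embedding. Ultrathin sections stained with uranyl acetate/lead citrate, imaged at 120 kV.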

[6] = system: actin stress fibers in HUVEC; test: Actin stress fiber disassembly, immunofluorescence; assay type: cell-based, human; conditions: 10 μmol/L, 18-20 h, infected 1 h
How it was run: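 HUVEC (3 × 10^5/ml, Attachment Factor-coated glass-bottom dishes) pretreated 18-20 h with PEG vehicle or test compound. Infected with S. aureus (MOI 1200, 1 h, 5% CO2, 37°C), PBS-washed, fixed in 4% paraformaldehyde (30 min), then permeabilized/blocked in 0.1% Triton/1% BSA. Stained with Alexa Fluor 488 phalloidin (1:40), imaged by confocal (40X water immersion). Scored as % cells lacking stress fibers, 100-200 cells/treatment from random fields; χ2 test.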

[7] = system: HUVEC invasion by MRSA252 NRS71; test: Invasion assay with hospital MRSA strain; assay type: cell-based, human; conditions: 10 μmol/L, 18-20 h pretreatment
How it was run: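 HUVEC pretreated 18-20 h with test compound or vehicle. MRSA252 NRS71 labeled through protein A with rabbit anti-mouse IgG Alexa Fluor 488 (final 8 μg/ml, RT, 20 min), washed, set to 3×10^8 CFU/ml. Infection at MOI 1440 (1 h, 37°C, 5% CO2), then lysostaphin (20 μg/ml)/gentamicin (50 μg/ml) for 45 min. Cells scraped and fixed in 1% BSA/0.74% formaldehyde; MFI from 1500 FSC/SSC-gated cells, as % control.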

MRSA252 NRS71 = test: Bactericidal activity assay, MRSA252 NRS71; assay type: cell-based, Staphylococcus aureus; conditions: 10 μmol/L
How it was run: as §1

HUVEC invasion by NRS123 = test: Invasion assay with community-acquired MRSA strain; assay type: cell-based, human; conditions: 10 μmol/L, 18-20 h pretreatment
How it was run: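 Attachment Factor-coated dishes seeded with HUVEC, pretreated 18-20 h with test compound or matched vehicle. Stocks were 5 mmol/L in DMSO or PEG, diluted to 1 mmol/L in solvent, then into EndoGRO-LS. Unlabeled saline-washed NRS123 at MOI 1440 (1 h, 37°C). Extracellular bacteria killed with 20 μg/ml lysostaphin/50 μg/ml gentamicin (45 min). Cells lysed with 1% saponin/PBS (20 min); dilutions plated on TSA (16 h), CFU/ml counted.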

CCC(C)(C)C(=O)O[C@H]1C[C@@H](C)C=C2C=C[C@H](C)[C@H](CC[C@@H]3C[C@@H](O)CC(=O)O3)[C@H]21 [simvastatin]
Survival in a murine model of pneumonia (S. aureus pneumonia): improved survival | Endothelial cell invasion by S. aureus [1]: decreased

COc1ccc(C2CC(c3ccccc3)=NN2c2ccc(S(N)(=O)=O)cc2)cc1OC (stereo not shown) [RSM 15]
CFU/ml (×10^10± SEM), Compound (MSSA (ATCC 29213)): 2.0 ± 0.2 CFU/ml ×10^10 | Internalized bacteria (% vehicle control ± SEM), RSM structural analog ([2]; 10 μmol/L): 45 ± 1 % ^††† | Mean fluorescence intensity (×10^4± SEM), Compound (HUVEC): 4.0 ± 0.4 ×10^4

COc1ccc(C2=NN(c3ccc(S(N)(=O)=O)cc3)C(c3ccc(OC)c(OC)c3)C2)cc1 (stereo not shown) [RSM 16]
CFU/ml (×10^10± SEM), Compound (MSSA (ATCC 29213)): 1.8 ± 0.4 CFU/ml ×10^10 | Internalized bacteria (% vehicle control ± SEM), RSM structural analog ([2]; 10 μmol/L): 63 ± 4 % ^††† | Mean fluorescence intensity (×10^4± SEM), Compound (HUVEC): 1.4 ± 0.2 ×10^4

NS(=O)(=O)c1ccc(N2N=C(c3ccccc3)CC2c2ccc3c(c2)OCO3)cc1 (stereo not shown) [RSM 05]
CFU/ml (×10^10± SEM), Compound (MSSA (ATCC 29213)): 1.6 ± 0.3 CFU/ml ×10^10 | Internalized bacteria (% vehicle control ± SEM), RSM structural analog ([2]; 10 μmol/L): 38 ± 3 % ^†† | Mean fluorescence intensity (×10^4± SEM), Compound (HUVEC): 3.9 ± 0.2 ×10^4

COc1ccc(C2C3Cc4ccccc4C3=NN2c2ccc(S(N)(=O)=O)cc2)cc1 (stereo not shown) [RSM 21]
CFU/ml (×10^10± SEM), Compound (MSSA (ATCC 29213)): 3.0 ± 0.2 CFU/ml ×10^10 | Internalized bacteria (% vehicle control ± SEM), RSM structural analog ([2]; 10 μmol/L): 79 ± 3 % ^† | Mean fluorescence intensity (×10^4± SEM), Compound (HUVEC): 2.8 ± 0.09 ×10^4

COCCOc1ccc(C2=NN(c3ccc(S(N)(=O)=O)cc3)C(c3ccc(Cl)cc3)C2)cc1 (stereo not shown) [RSM 20]
CFU/ml (×10^10± SEM), Compound (MSSA (ATCC 29213)): 2.1 ± 0.4 CFU/ml ×10^10 | Internalized bacteria (% vehicle control ± SEM), RSM structural analog ([2]; 10 μmol/L): 61 ± 4 % ^†† | Mean fluorescence intensity (×10^4± SEM), Compound (HUVEC): 2.1 ± 0.2 ×10^4

COc1ccc(C2CC(c3ccccc3)=NN2c2ccc(S(N)(=O)=O)cc2)cc1 (stereo not shown) [ML 141, 4-[3-(4-methoxyphenyl)-5-phenyl-3,4-dihydropyrazol-2-yl]benzenesulfonamide]
HUVEC with vinculin-containing adhesion complexes [3]: 37% | HUVEC adhesion to fibronectin [4]: 14±2% | Bactericidal activity against NRS123 (NRS123; 10 μmol/L): Bactericidal activity was not detected | CFU/ml recovered, NRS123 (NRS123; 1.2 × 10^8 CFU/ml incubated, vehicle control 4.5 × 10^10 ±0.6): 5.6 × 10^10 ±1.5 CFU/ml | Expression of β1 (β1 integrin subunit): No difference | Organelles 24 h post-invasion (ultrastructure) [5]: remained intact | Filopodia at the host cell membrane in response to bacteria ([5]; 24 h post-invasion): not detected | Actin stress fibers in infected cells [6]: remained intact | Bactericidal activity against MSSA (MSSA (ATCC 29213)): Bactericidal activity was not detected | CFU/ml (×10^10± SEM), Compound (MSSA (ATCC 29213)): 1.8 ± 0.6 CFU/ml ×10^10 | Invasion by MRSA252 NRS71 [7]: inhibited invasion | Mean fluorescence intensity in washout samples (reversibility) ([2]; 10 μmol/L 1 h pretreatment, media replaced with vehicle 40 min prior to invasion): returned to baseline | Mean fluorescence intensity compared to vehicle control ([2]; 10 μmol/L, 18-20 h pretreatment, 1 h infection): lower | Mean fluorescence intensity (×10^4± SEM), Compound (HUVEC): 2.1 ± 0.3 ×10^4 | Cytotoxicity in HUVEC (HUVEC; incubated 1 h): Cytotoxicity was not detected | Bactericidal activity against MRSA252 NRS71 (MRSA252 NRS71): Bactericidal activity was not detected | CFU/ml recovered, MRSA252 NRS71 (MRSA252 NRS71; 1 h, 1.2 × 10^8 CFU/ml incubated): 1.9 × 10^10 ±0.2 CFU/ml | Invasion by NRS123 (HUVEC invasion by NRS123): inhibited invasion

COc1ccc(C2=NN(c3ccc(S(N)(=O)=O)cc3)C(c3ccc4c(c3)OCO4)C2)cc1 (stereo not shown) [RSM 06]
CFU/ml (×10^10± SEM), Compound (MSSA (ATCC 29213)): 1.0 ± 0.3 CFU/ml ×10^10 | Internalized bacteria (% vehicle control ± SEM), RSM structural analog ([2]; 10 μmol/L): 23 ± 1 % ^††† | Mean fluorescence intensity (×10^4± SEM), Compound (HUVEC): 2.8 ± 0.1 ×10^4

COc1ccc(C2C(C)C(c3ccccc3)=NN2c2ccc(S(N)(=O)=O)cc2)cc1 (stereo not shown) [RSM 19]
Internalized bacteria (% vehicle control ± SEM), RSM structural analog ([2]; 10 μmol/L): 61 ± 2 % ^†† | Mean fluorescence intensity (×10^4± SEM), Compound (HUVEC): 2.6 ± 0.01 ×10^4

COc1ccc(C2=NN(c3ccc(S(N)(=O)=O)cc3)C(c3ccccc3)C2)cc1 (stereo not shown) [RSM 07]
CFU/ml (×10^10± SEM), Compound (MSSA (ATCC 29213)): 2.8 ± 0.3 CFU/ml ×10^10 | Internalized bacteria (% vehicle control ± SEM), RSM structural analog ([2]; 10 μmol/L): 34 ± 2 % ^†† | Mean fluorescence intensity (×10^4± SEM), Compound (HUVEC): 2.5 ± 0.4 ×10^4
